Laboratory results as given in ChEMBL document CHEMBL1134510, “Adenosine analogues as selective inhibitors of glyceraldehyde-3-phosphate dehydrogenase of Trypanosomatidae via structure-based drug design” (J Med Chem, 2001).

What was measured:
[1] = biological target: Glyceraldehyde-3-phosphate dehydrogenase, glycosomal (Leishmania mexicana, UniProt Q27890); assay: Inhibitory activity against Leishmania mexicana GAPDH
In short: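 Spectrophotometric GAPDH assay at 23 °C in 0.10 M triethanolamine/HCl pH 7.5, read as NADH formation at 340 nm. Final: 5.0 mM MgSO4, 1.0 mM EDTA, 12.8 mM KH2PO4, 1.0 mM DTT, 1.0 mM NaN3, 0.45 mM NAD+, 1.87 mM fresh glyceraldehyde-3-phosphate, 5% DMSO-d6. Started with enzyme. Initial rates 0–2 min as % of control. IC50 from ≥5 concentrations (≤50 µM) or extrapolated from ≥3.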

[2] = Inhibitory activity against Leishmania mexicana GAPDH; Inactive at 50 uM
[3] = In vitro inhibition of Trypanosoma brucei GAPDH.
In short: (§1)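 Spectrophotometric assay at 23 °C in 0.10 M triethanolamine/HCl, pH 7.5. Enzyme starts the reaction and inhibitors are in 5% DMSO-d₆. Initial rates over 0–2 min are compared with control. IC50 comes from ≥5 concentrations, or is extrapolated from ≥3 concentrations when above 50 µM.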

Trypanosoma brucei = assay: Effective concentration required to block the growth of bloodstream Trypanosoma brucei; assay type: functional; settings: read-out: ED50 (the source's name)
In short: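 Bloodstream-form strain 427 trypomastigotes are grown in HMI-9 with 10% FBS at 37 °C, 5% CO₂. Triplicate wells are seeded at 5 × 10³ parasites per well with serially diluted drug. Growth is read with Alamar Blue at 48 h. Assays were run twice.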

[4] = In vitro inhibition of rabbit muscle GAPDH.; set-up: species or system Oryctolagus cuniculus; in short: as §1
Trypanosoma cruzi = assay: Effective concentration required to inhibit the growth of mammalian stage of Trypanosoma cruzi grown in murine 3T3 fibroblasts; assay type: functional; settings: read-out: ED50 (the source's name)
In short: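 Tulahuen strain stably carrying E. coli lacZ. Mammalian stages are cocultured with mouse 3T3 fibroblasts in RPMI 1640 with 10% FBS at 37 °C, 5% CO₂. Intracellular growth is followed by a colorimetric β-galactosidase read-out. Assays were run twice.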

NIH3T3 = assay: Effective concentration required to inhibit the growth of murine 3T3 fibroblasts; assay type: functional; settings: Mus musculus, read-out: ED50 (the source's name)
[5] = In vitro inhibition of Trypanosoma cruzi GAPDH.; in short: as §1

Chain of Glyceraldehyde-3-phosphate dehydrogenase, glycosomal (Q27890 whole entry, looked up): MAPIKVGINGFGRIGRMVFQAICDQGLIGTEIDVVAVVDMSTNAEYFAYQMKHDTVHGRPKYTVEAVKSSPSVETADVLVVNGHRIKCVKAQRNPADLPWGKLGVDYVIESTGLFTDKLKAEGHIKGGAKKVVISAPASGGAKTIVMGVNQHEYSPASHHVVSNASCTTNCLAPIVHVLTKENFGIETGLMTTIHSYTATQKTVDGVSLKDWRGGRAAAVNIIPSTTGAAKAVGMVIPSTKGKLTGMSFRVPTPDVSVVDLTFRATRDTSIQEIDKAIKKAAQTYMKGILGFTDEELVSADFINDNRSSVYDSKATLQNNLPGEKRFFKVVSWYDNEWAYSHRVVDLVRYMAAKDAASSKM

CC(=O)Oc1ccc(C(=O)N[C@@H]2[C@H](O)[C@@H](CO)O[C@H]2n2cnc3c(NCc4cccc5ccccc45)ncnc32)cc1OC(C)=O
IC50 [1]: 25 µM

O=C(N[C@@H]1[C@H](O)[C@@H](CO)O[C@H]1n1cnc2c(NCc3cccc4ccccc34)ncnc21)c1ccccc1O
IC50 [2]: Not Active

Nc1ncnc2c1ncn2C1O[C@H](CNC(=O)C(c2ccccc2)c2ccccc2)[C@@H](O)[C@H]1O (stereo partly specified)
IC50 [1]: 250 µM

COc1cccc(C(=O)N[C@@H]2[C@H](O)[C@@H](CO)O[C@H]2n2cnc3c(NCc4cc(O)cc5ccccc45)ncnc32)c1
IC50 [3]: 25 µM
EC50 (Trypanosoma brucei): 35 µM
IC50 [4]: > 50 µM
EC50 (Trypanosoma cruzi): > 50 µM
EC50 (NIH3T3): > 50 µM
IC50 [1]: 6 µM
IC50 [5]: 12 µM

COc1cc(OC)cc(C(=O)N[C@@H]2C(Cn3cnc4c(N)ncnc43)OC(CNC(=O)CC3CCCCC3)[C@@H]2O)c1 (stereo partly specified)
IC50 [1]: 100 µM

COc1cc(CNc2ncnc3c2ncn3[C@@H]2O[C@H](CO)[C@@H](O)[C@H]2NC(=O)c2cc(Cl)cc(Cl)c2)c2ccccc2c1
IC50 [3]: 45 µM
EC50 (Trypanosoma brucei): 16 µM
IC50 [4]: > 50 µM
EC50 (Trypanosoma cruzi): 16 µM
EC50 (NIH3T3): 32 µM
IC50 [1]: 25 µM
IC50 [5]: 40 µM

O=C(N[C@@H]1[C@H](O)[C@@H](CO)O[C@H]1n1cnc2c(NCc3cccc4ccccc34)ncnc21)c1ccc(O)c(O)c1
IC50 [1]: 18 µM

CC(=O)Oc1cccc(C(=O)N[C@@H]2[C@H](O)[C@@H](CO)O[C@H]2n2cnc3c(NCc4cccc5ccccc45)ncnc32)c1
IC50 [1]: 50 µM

COc1cccc(C(=O)N[C@@H]2[C@H](O)[C@@H](CO)O[C@H]2n2cnc3c(NCc4ccc(OC)c5ccccc45)ncnc32)c1
IC50 [3]: 26 µM
EC50 (Trypanosoma brucei): 10 µM
IC50 [4]: > 50 µM
EC50 (Trypanosoma cruzi): 12 µM
EC50 (NIH3T3): 50 µM
IC50 [1]: 6 µM
IC50 [5]: 50 µM

O=C(N[C@@H]1[C@H](O)[C@@H](CO)O[C@H]1n1cnc2c(NCc3cccc4ccccc34)ncnc21)c1ccc(O)cc1
IC50 [1]: 80 µM

O=C(CC1CCCCC1)NC[C@H]1OC(n2cnc3c(NCc4cccc5ccccc45)ncnc32)[C@H](O)[C@@H]1O (stereo partly specified)
IC50 [2]: Not Active

O=C(N[C@@H]1[C@H](O)[C@@H](CO)O[C@H]1n1cnc2c(NCc3cccc4ccccc34)ncnc21)c1cccc(Cl)c1
IC50 [1]: 6 µM

COc1cccc(C(=O)N[C@@H]2[C@H](O)[C@@H](CO)O[C@H]2n2cnc3c(NCc4cccc5ccccc45)ncnc32)c1O
IC50 [2]: Not Active

COc1cc(C(=O)N[C@@H]2[C@H](O)[C@@H](CO)O[C@H]2n2cnc3c(NCc4cccc5ccccc45)ncnc32)ccc1O
IC50 [1]: 10 µM

O=C(N[C@@H]1[C@H](O)[C@@H](CO)O[C@H]1n1cnc2c(NCc3cccc4ccccc34)ncnc21)c1cccc(O)c1
IC50 [1]: 25 µM

COc1cc(OC)cc(C(=O)N[C@@H]2C(Cn3cnc4c(N)ncnc43)OC(CNC(=O)C(c3ccccc3)c3ccccc3)[C@@H]2O)c1 (stereo partly specified)
IC50 [1]: 60 µM

COc1cccc(C(=O)N[C@@H]2[C@H](O)[C@@H](CO)O[C@H]2n2cnc3c(NCc4cccc5ccccc45)ncnc32)c1OC(C)=O
IC50 [2]: Not Active

COc1cc(C(=O)N[C@@H]2[C@H](O)[C@@H](CO)O[C@H]2n2cnc3c(NCc4cccc5ccccc45)ncnc32)ccc1OC(C)=O
IC50 [1]: 10 µM

CC(=O)Oc1ccccc1C(=O)N[C@@H]1[C@H](O)[C@@H](CO)O[C@H]1n1cnc2c(NCc3cccc4ccccc34)ncnc21
IC50 [2]: Not Active

COc1cc(OC)cc(C(=O)N[C@@H]2C(Cn3cnc4c(Nc5ccc6ccccc6c5)ncnc43)OC(CO)[C@@H]2O)c1 (stereo partly specified)
IC50 [1]: 60 µM

COc1cc(OC)cc(C(=O)N[C@@H]2[C@H](O)[C@@H](CO)O[C@H]2n2cnc3c(NCc4cccc5ccccc45)ncnc32)c1
IC50 [3]: 7 µM
EC50 (Trypanosoma brucei): 17 µM
IC50 [4]: > 50 µM
EC50 (Trypanosoma cruzi): 8 µM
EC50 (NIH3T3): 40 µM
IC50 [1]: 2 µM
IC50 [5]: 7 µM

COc1cc(OC)cc(C(=O)N[C@@H]2C(Cn3cnc4c(NCc5cccc(C)c5)ncnc43)OC(CO)[C@@H]2O)c1 (stereo partly specified)
IC50 [1]: 25 µM

COc1cc(OC)cc(C(=O)N[C@@H]2C(Cn3cnc4c(NCc5ccccc5Sc5ccccc5CO)ncnc43)OC(CO)[C@@H]2O)c1 (stereo partly specified)
IC50 [1]: 75 µM

COc1ccc(C(=O)N[C@@H]2[C@H](O)[C@@H](CO)O[C@H]2n2cnc3c(NCc4cccc5ccccc45)ncnc32)cc1OC
IC50 [3]: 47 µM
EC50 (Trypanosoma brucei): 36 µM
IC50 [4]: > 50 µM
EC50 (Trypanosoma cruzi): 22 µM
EC50 (NIH3T3): > 55 µM
IC50 [1]: 4 µM
IC50 [5]: 7 µM

COc1cccc(C(=O)N[C@@H]2[C@H](O)[C@@H](CO)O[C@H]2n2cnc3c(NCc4cc(OC)cc5ccccc45)ncnc32)c1
IC50 [3]: 12 µM
EC50 (Trypanosoma brucei): 31 µM
IC50 [4]: > 50 µM
EC50 (Trypanosoma cruzi): 20 µM
EC50 (NIH3T3): > 50 µM
IC50 [1]: 3 µM
IC50 [5]: 12 µM

CC(=O)Oc1ccc(C(=O)N[C@@H]2[C@H](O)[C@@H](CO)O[C@H]2n2cnc3c(NCc4cccc5ccccc45)ncnc32)cc1
IC50 [1]: 100 µM

COc1ccc(C(=O)N[C@@H]2[C@H](O)[C@@H](CO)O[C@H]2n2cnc3c(NCc4cccc5ccccc45)ncnc32)cc1OC(C)=O
IC50 [1]: 78 µM

COc1cc(OC)cc(C(=O)N[C@@H]2C(Cn3cnc4c(NC5CCCc6ccccc65)ncnc43)OC(CO)[C@@H]2O)c1 (stereo partly specified)
IC50 [1]: 75 µM

CN(C)c1cccc(C(=O)N[C@@H]2[C@H](O)[C@@H](CO)O[C@H]2n2cnc3c(NCc4cccc5ccccc45)ncnc32)c1
IC50 [1]: 25 µM

O=C(N[C@@H]1[C@H](O)[C@@H](CO)O[C@H]1n1cnc2c(NCc3cccc4ccccc34)ncnc21)c1ccc(Cl)cc1
IC50 [1]: 100 µM

COc1cc(OC)cc(C(=O)N[C@@H]2C(Cn3cnc4c(NCc5ccccc5C)ncnc43)OC(CO)[C@@H]2O)c1 (stereo partly specified)
IC50 [1]: 25 µM

O=C(Cn1ccnc1[N+](=O)[O-])NCc1ccccc1 [BENZNIDAZOLE]
IC50 [4]: > 50 µM
EC50 (Trypanosoma cruzi): 0.5 µM
EC50 (NIH3T3): > 50 µM

COc1cc(OC)cc(C(=O)N[C@@H]2[C@H](O)[C@@H](CO)O[C@H]2n2cnc3c(NCc4cc(OC)cc5ccccc45)ncnc32)c1
IC50 [3]: 5 µM
EC50 (Trypanosoma brucei): 35 µM
IC50 [4]: > 50 µM
EC50 (Trypanosoma cruzi): 35 µM
EC50 (NIH3T3): > 50 µM
IC50 [1]: 2 µM
IC50 [5]: 7 µM

Nc1ncnc2c1ncn2C1O[C@H](CNC(=O)CC2CCCCC2)[C@@H](O)[C@H]1O (stereo partly specified)
IC50 [1]: 250 µM

COc1cc(OC)cc(C(=O)N[C@@H]2[C@H](O)[C@@H](CO)O[C@H]2n2cnc3c(NCc4cc(O)cc5ccccc45)ncnc32)c1
IC50 [3]: 8 µM
EC50 (Trypanosoma brucei): 38 µM
IC50 [4]: > 50 µM
EC50 (Trypanosoma cruzi): > 50 µM
EC50 (NIH3T3): > 50 µM
IC50 [1]: 2 µM
IC50 [5]: 10 µM

CC(=O)Oc1cc(OC(C)=O)cc(C(=O)N[C@@H]2[C@H](O)[C@@H](CO)O[C@H]2n2cnc3c(NCc4cccc5ccccc45)ncnc32)c1
IC50 [3]: 14 µM
EC50 (Trypanosoma brucei): > 50 µM
IC50 [4]: > 50 µM
EC50 (Trypanosoma cruzi): > 50 µM
EC50 (NIH3T3): > 50 µM
IC50 [1]: 10 µM
IC50 [5]: 12 µM

O=C(N[C@@H]1[C@H](O)[C@@H](CO)O[C@H]1n1cnc2c(NCc3cccc4ccccc34)ncnc21)c1cc(O)cc(O)c1
IC50 [3]: 26 µM
EC50 (Trypanosoma brucei): 50 µM
IC50 [4]: > 50 µM
EC50 (Trypanosoma cruzi): > 50 µM
EC50 (NIH3T3): > 50 µM
IC50 [1]: 5 µM
IC50 [5]: 14 µM

COc1cccc(C(=O)N[C@@H]2[C@H](O)[C@@H](CO)O[C@H]2n2cnc3c(NCc4cccc5ccccc45)ncnc32)c1
IC50 [3]: 25 µM
EC50 (Trypanosoma brucei): 18 µM
IC50 [4]: > 50 µM
EC50 (Trypanosoma cruzi): 10 µM
EC50 (NIH3T3): 40 µM
IC50 [1]: 6 µM
IC50 [5]: 12 µM

COc1ccc(C(=O)N[C@@H]2[C@H](O)[C@@H](CO)O[C@H]2n2cnc3c(NCc4cccc5ccccc45)ncnc32)cc1O
IC50 [1]: 37 µM

O=C(N[C@@H]1[C@H](O)[C@@H](CO)O[C@H]1n1cnc2c(NCc3cc(O)cc4ccccc34)ncnc21)c1cccc(Cl)c1
IC50 [3]: 25 µM
EC50 (Trypanosoma brucei): 16 µM
IC50 [4]: > 50 µM
EC50 (Trypanosoma cruzi): 30 µM
EC50 (NIH3T3): > 50 µM
IC50 [1]: 4 µM
IC50 [5]: 12 µM

O=C(N[C@@H]1[C@H](O)[C@@H](CO)O[C@H]1n1cnc2c(NCc3cccc4ccccc34)ncnc21)c1cc(Cl)cc(Cl)c1
IC50 [3]: 100 µM
EC50 (Trypanosoma brucei): 5 µM
IC50 [4]: > 50 µM
EC50 (Trypanosoma cruzi): 7 µM
EC50 (NIH3T3): 35 µM
IC50 [1]: 12 µM
IC50 [5]: 75 µM

COc1cc(OC)cc(C(=O)N[C@@H]2C(Cn3cnc4c(NC(c5ccccc5)c5ccccc5)ncnc43)OC(CO)[C@@H]2O)c1 (stereo partly specified)
IC50 [1]: 55 µM

COc1cc(OC)cc(C(=O)N[C@@H]2C(Cn3cnc4c(NCc5ccccc5)ncnc43)OC(CO)[C@@H]2O)c1 (stereo partly specified)
IC50 [1]: 20 µM

COc1ccc(C(=O)N[C@@H]2[C@H](O)[C@@H](CO)O[C@H]2n2cnc3c(NCc4cccc5ccccc45)ncnc32)cc1
IC50 [1]: 100 µM

O=C(N[C@@H]1[C@H](O)[C@@H](CO)O[C@H]1n1cnc2c(NCc3cc(O)cc4ccccc34)ncnc21)c1cc(Cl)cc(Cl)c1
IC50 [3]: 55 µM
EC50 (Trypanosoma brucei): 12 µM
IC50 [4]: > 50 µM
EC50 (Trypanosoma cruzi): 41 µM
EC50 (NIH3T3): 43 µM
IC50 [1]: 25 µM
IC50 [5]: 40 µM
